Test results as given in ChEMBL document CHEMBL1150822, “Additional bioactive Lyso-PAF congeners from the sponge Spirastrella abata” (J Nat Prod, 2001).
Values after ≈ are worked out from the molar mass of the structure shown. Active and inactive are the calls of the source. The calls are words filed in the database; no cut-off is given here.

Tested on: HCT-15
Test: Cytotoxicity against human HCT15 cells after 48 hrs by SRB assay
Format: functional
Conditions: HCT-15, 48 h, read-out: ED50 (the source's name)
Method in brief: (§1)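 Rapidly growing cells were harvested and seeded at (1-2) × 10^4 cells/well, then preincubated for 24 h. Compounds dissolved in culture medium were added in triplicate, and cells were incubated for 48 h at 37 °C under 5% CO2. Cells were fixed with cold TCA and stained with 0.4% SRB in 1% acetic acid. Bound dye was solubilized in 10 mM unbuffered Tris base and absorbance read at 520 nm.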

| SMILES | EC50 [µg/mL] |
| --- | --- |
| CCCCCCCCCCCCCCC(COC[C@H](O)COP(=O)([O-])OCC[N+](C)(C)C)OC (some centres undefined) | 5 (≈ 9.77 µM) |
| CCCCCCCCCCCCCCCCOC[C@@H](O)COP(=O)([O-])OCC[N+](C)(C)C | 5.4 (≈ 11.2 µM) |
| CCCCCCCCCCCC/C=C\CCOC[C@H](O)COP(=O)([O-])OCC[N+](C)(C)C | > 30 |
| CCCCCCCCCCC/C=C\CC(COC[C@H](O)COP(=O)([O-])OCC[N+](C)(C)C)OC (some centres undefined) | 3.7 (≈ 7.26 µM) |
| CCCCCCCCCCC/C=C\CCCOC[C@H](O)COP(=O)([O-])OCC[N+](C)(C)C | > 30 |
| COc1cccc2c1C(=O)c1c(O)c3c(c(O)c1C2=O)C[C@@](O)(C(=O)CO)C[C@@H]3O[C@H]1C[C@H](N)[C@H](O)[C@H](C)O1 [DOXORUBICIN] | 0.04 (≈ 0.0736 µM) |

Tested on: Chang
Test: (§2) Inhibition of cholesterol biosynthesis in human Chang cells
Format: functional, cell-based
Conditions: not given

| SMILES | Activity |
| --- | --- |
| CCCCCCCCCCCCCCC(COC[C@H](O)COP(=O)([O-])OCC[N+](C)(C)C)OC (some centres undefined) | inactive |
| CCCCCCCCCCCCCCCCOC[C@@H](O)COP(=O)([O-])OCC[N+](C)(C)C | inactive |

Tested on: not listed separately
Test: as §2
Format: functional, cell-based
Conditions: not given

| SMILES | IC50 [µg/mL] |
| --- | --- |
| CCCCCCCCCCCC/C=C\CCOC[C@H](O)COP(=O)([O-])OCC[N+](C)(C)C | 102 (≈ 213 µM) |
| CCCCCCCCCCC/C=C\CCCOC[C@H](O)COP(=O)([O-])OCC[N+](C)(C)C | 118 (≈ 246 µM) |

Tested on: XF498
Test: Cytotoxicity against human XF498 cells after 48 hrs by SRB assay
Format: functional
Conditions: XF498, 48 h, read-out: ED50 (the source's name)
Method in brief: as §1

| SMILES | EC50 [µg/mL] |
| --- | --- |
| CCCCCCCCCCCCCCC(COC[C@H](O)COP(=O)([O-])OCC[N+](C)(C)C)OC (some centres undefined) | 4.5 (≈ 8.79 µM) |
| CCCCCCCCCCCCCCCCOC[C@@H](O)COP(=O)([O-])OCC[N+](C)(C)C | 4.9 (≈ 10.2 µM) |
| CCCCCCCCCCCC/C=C\CCOC[C@H](O)COP(=O)([O-])OCC[N+](C)(C)C | > 30 |
| CCCCCCCCCCC/C=C\CC(COC[C@H](O)COP(=O)([O-])OCC[N+](C)(C)C)OC (some centres undefined) | 4 (≈ 7.85 µM) |
| CCCCCCCCCCC/C=C\CCCOC[C@H](O)COP(=O)([O-])OCC[N+](C)(C)C | > 30 |
| COc1cccc2c1C(=O)c1c(O)c3c(c(O)c1C2=O)C[C@@](O)(C(=O)CO)C[C@@H]3O[C@H]1C[C@H](N)[C@H](O)[C@H](C)O1 [DOXORUBICIN] | 0.08 (≈ 0.147 µM) |

Tested on: SK-MEL-2 (Homo sapiens)
Test: Cytotoxicity against human SK-MEL-2 cells after 48 hrs by SRB assay
Conditions: SK-MEL-2, 48 h, read-out: ED50 (the source's name)

| SMILES | EC50 [µg/mL] |
| --- | --- |
| CCCCCCCCCCCCCCC(COC[C@H](O)COP(=O)([O-])OCC[N+](C)(C)C)OC (some centres undefined) | 5.2 (≈ 10.2 µM) |
| CCCCCCCCCCCCCCCCOC[C@@H](O)COP(=O)([O-])OCC[N+](C)(C)C | 5.4 (≈ 11.2 µM) |
| CCCCCCCCCCCC/C=C\CCOC[C@H](O)COP(=O)([O-])OCC[N+](C)(C)C | > 30 |
| CCCCCCCCCCC/C=C\CC(COC[C@H](O)COP(=O)([O-])OCC[N+](C)(C)C)OC (some centres undefined) | 3.8 (≈ 7.46 µM) |
| CCCCCCCCCCC/C=C\CCCOC[C@H](O)COP(=O)([O-])OCC[N+](C)(C)C | > 30 |
| COc1cccc2c1C(=O)c1c(O)c3c(c(O)c1C2=O)C[C@@](O)(C(=O)CO)C[C@@H]3O[C@H]1C[C@H](N)[C@H](O)[C@H](C)O1 [DOXORUBICIN] | 0.02 (≈ 0.0368 µM) |

Tested on: A549
Test: Cytotoxicity against human A549 cells after 48 hrs by SRB assay
Format: functional
Conditions: A549, 48 h, read-out: ED50 (the source's name)
Method in brief: as §1

| SMILES | EC50 [µg/mL] |
| --- | --- |
| CCCCCCCCCCCCCCC(COC[C@H](O)COP(=O)([O-])OCC[N+](C)(C)C)OC (some centres undefined) | 5.8 (≈ 11.3 µM) |
| CCCCCCCCCCCCCCCCOC[C@@H](O)COP(=O)([O-])OCC[N+](C)(C)C | 5.5 (≈ 11.4 µM) |
| CCCCCCCCCCCC/C=C\CCOC[C@H](O)COP(=O)([O-])OCC[N+](C)(C)C | > 30 |
| CCCCCCCCCCC/C=C\CC(COC[C@H](O)COP(=O)([O-])OCC[N+](C)(C)C)OC (some centres undefined) | 6.3 (≈ 12.4 µM) |
| CCCCCCCCCCC/C=C\CCCOC[C@H](O)COP(=O)([O-])OCC[N+](C)(C)C | > 30 |
| COc1cccc2c1C(=O)c1c(O)c3c(c(O)c1C2=O)C[C@@](O)(C(=O)CO)C[C@@H]3O[C@H]1C[C@H](N)[C@H](O)[C@H](C)O1 [DOXORUBICIN] | 0.02 (≈ 0.0368 µM) |

Tested on: SK-OV-3
Test: Cytotoxicity against human SKOV3 cells after 48 hrs by SRB assay
Format: functional
Conditions: SK-OV-3, 48 h, read-out: ED50 (the source's name)
Method in brief: as §1

| SMILES | EC50 [µg/mL] |
| --- | --- |
| CCCCCCCCCCCCCCC(COC[C@H](O)COP(=O)([O-])OCC[N+](C)(C)C)OC (some centres undefined) | 5.7 (≈ 11.1 µM) |
| CCCCCCCCCCCCCCCCOC[C@@H](O)COP(=O)([O-])OCC[N+](C)(C)C | 4.9 (≈ 10.2 µM) |
| CCCCCCCCCCCC/C=C\CCOC[C@H](O)COP(=O)([O-])OCC[N+](C)(C)C | > 30 |
| CCCCCCCCCCC/C=C\CC(COC[C@H](O)COP(=O)([O-])OCC[N+](C)(C)C)OC (some centres undefined) | 5.9 (≈ 11.6 µM) |
| CCCCCCCCCCC/C=C\CCCOC[C@H](O)COP(=O)([O-])OCC[N+](C)(C)C | > 30 |
| COc1cccc2c1C(=O)c1c(O)c3c(c(O)c1C2=O)C[C@@](O)(C(=O)CO)C[C@@H]3O[C@H]1C[C@H](N)[C@H](O)[C@H](C)O1 [DOXORUBICIN] | 0.11 (≈ 0.202 µM) |
